Test results taken from ChEMBL document CHEMBL3785019, “Dihydropyrazole derivatives as telomerase inhibitors: Structure-based design, synthesis, SAR and anticancer evaluation in vitro and in vivo” (Eur J Med Chem, 2016).

Experiments:
[1] = Cytotoxicity against human PC3 cells after 48 hrs by MTT assay; assay type: functional, cell-based, PC-3
Outline: (§1)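 Tumor cells in log phase in RPMI 1640 + 10% FBS, seeded at 3×10^4 cells mL-1 and incubated 24 h (37 °C, 5% CO2). Test samples added at pre-set concentrations (6 wells each), doxorubicin as reference; 48 h exposure. MTT (2.5 mg·mL-1 in PBS) added for 4 h, formazan dissolved in DMSO, A570 read.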

Bcap37 = assay: Cytotoxicity against human Bcap37 cells after 48 hrs by MTT assay; assay type: functional, cell-based; outline: as §1
[2] = Cytotoxicity against human MGC803 cells after 48 hrs by MTT assay; assay type: functional, cell-based, MGC-803; outline: as §1
HepG2 = assay: Cytotoxicity against human HepG2 cells after 48 hrs by MTT assay; assay type: functional, cell-based; outline: as §1
[3] = molecular target: Telomerase reverse transcriptase (Homo sapiens, UniProt O14746); assay: Inhibition of telomerase in human MGC-803 cells after 24 hrs by TRAP-PCR-ELISA assay; assay type: cell-based
Sequence of Telomerase reverse transcriptase (O14746 whole entry): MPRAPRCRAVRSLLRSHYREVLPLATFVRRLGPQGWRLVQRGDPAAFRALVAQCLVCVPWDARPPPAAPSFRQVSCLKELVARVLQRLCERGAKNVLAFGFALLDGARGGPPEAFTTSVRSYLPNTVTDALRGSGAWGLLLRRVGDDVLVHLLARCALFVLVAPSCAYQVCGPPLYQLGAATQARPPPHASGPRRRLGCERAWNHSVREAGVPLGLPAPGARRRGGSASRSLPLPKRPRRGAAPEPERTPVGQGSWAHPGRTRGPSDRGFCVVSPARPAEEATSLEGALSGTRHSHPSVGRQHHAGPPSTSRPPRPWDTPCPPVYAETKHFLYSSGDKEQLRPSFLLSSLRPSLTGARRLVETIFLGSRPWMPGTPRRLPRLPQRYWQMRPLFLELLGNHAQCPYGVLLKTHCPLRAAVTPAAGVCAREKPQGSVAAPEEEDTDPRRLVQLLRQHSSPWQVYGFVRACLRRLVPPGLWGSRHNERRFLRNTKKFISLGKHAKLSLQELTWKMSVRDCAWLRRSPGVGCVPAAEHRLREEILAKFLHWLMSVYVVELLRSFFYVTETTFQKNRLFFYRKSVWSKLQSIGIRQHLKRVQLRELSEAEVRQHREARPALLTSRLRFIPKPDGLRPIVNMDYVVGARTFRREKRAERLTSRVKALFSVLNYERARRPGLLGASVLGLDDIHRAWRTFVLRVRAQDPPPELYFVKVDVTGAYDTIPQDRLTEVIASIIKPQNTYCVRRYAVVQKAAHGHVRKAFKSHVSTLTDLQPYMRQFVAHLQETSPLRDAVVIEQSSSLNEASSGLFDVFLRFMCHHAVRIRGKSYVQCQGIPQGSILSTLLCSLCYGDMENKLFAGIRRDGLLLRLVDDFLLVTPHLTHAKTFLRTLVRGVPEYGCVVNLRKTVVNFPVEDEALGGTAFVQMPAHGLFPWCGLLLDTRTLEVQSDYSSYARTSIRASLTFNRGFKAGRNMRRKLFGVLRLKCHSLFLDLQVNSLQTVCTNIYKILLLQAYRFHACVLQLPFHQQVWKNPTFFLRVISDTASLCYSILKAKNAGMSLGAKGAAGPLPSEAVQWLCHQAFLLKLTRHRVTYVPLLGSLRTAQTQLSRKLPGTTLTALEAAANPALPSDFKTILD
Outline: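 Cells lysed in RIPA on ice for 30 min; extract incubated with TRAP mix at 25 °C for 30 min, then 35 PCR cycles. Products hybridized to DIG probe, captured on streptavidin, detected with peroxidase anti-DIG at 490 nm; mean±SD.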

[4] = Homo sapiens, PC-3, 48 h, read-out: IC50
[5] = Homo sapiens, Bcap37, 48 h, read-out: IC50
[6] = Homo sapiens, MGC-803, 48 h, read-out: IC50
[7] = Homo sapiens, HepG2, 48 h, read-out: IC50

Structure (SMILES)	IC50 [1, 4] [µM]	IC50 (Bcap37; [5]) [µM]	IC50 [2, 6] [µM]	IC50 (HepG2; [7]) [µM]	IC50 [3] [µM]	IC50 (Bcap37; bcap37)	IC50 (HepG2; hepg2)	IC50 ([2]; mgc-803)	IC50 ([1]; pc-3)
CCC(=O)N1N=C(c2cc3ccccc3oc2=O)CC1c1ccccc1 (centres undefined)	4.37	46.3	5.3	9.61	3.63	–	–	–	–
CC1=NN(S(=O)(=O)c2ccc([N+](=O)[O-])cc2)C(c2cc(Br)cc(Br)c2O)C1 (centres undefined)	50	–	40.1	–	–	Not Active	Not Active	–	–
CC1=NN(S(=O)(=O)c2ccc([N+](=O)[O-])cc2)C(c2cc(Cl)ccc2O)C1 (centres undefined)	44.2	52.3	–	–	41.2	–	Not Active	Not Active	–
Cc1ccc(S(=O)(=O)N2N=C(c3cc4ccccc4oc3=O)CC2c2ccccc2)cc1 (centres undefined)	48.6	30.3	50.2	–	–	–	Not Active	–	–
O=C(CN1CCSCC1)N1N=C(c2cc3ccccc3oc2=O)CC1c1ccccc1 (centres undefined)	4	8.2	10.3	8.96	3.3	–	–	–	–
O=C(CNC1CC1)N1N=C(c2cc3ccccc3oc2=O)CC1c1ccccc1 (centres undefined)	28.5	–	–	–	–	Not Active	Not Active	Not Active	–
CC(C)(C)OC(=O)N1CCN(CC(=O)N2N=C(c3cc4ccccc4oc3=O)CC2c2ccccc2)CC1 (centres undefined)	36.4	29.7	–	28.4	–	–	–	Not Active	–
CC1=NN(S(=O)(=O)c2ccc(C)cc2)C(c2cc(Br)ccc2O)C1 (centres undefined)	33.2	36.8	30.7	20.8	–	–	–	–	–
CC(=O)Oc1ccccc1C1CC(C)=NN1C(=O)CN(C(C)C)C(C)C (centres undefined)	24.5	19.4	20.1	34.1	–	–	–	–	–
CC1=NN(C(=O)CN2CCCC2)C(c2ccccc2O)C1 (centres undefined)	6.67	5.35	17.9	5.54	5.44	–	–	–	–
CC(=O)Oc1ccccc1C1CC(C)=NN1C(=O)CN1CCCC1 (centres undefined)	6.21	5.21	6.51	5.09	6.3	–	–	–	–
CC1=NN(C(=O)c2ccc(C)cc2)C(c2ccccc2O)C1 (centres undefined)	40.6	9.97	26.3	11.3	–	–	–	–	–
COc1cccc2c1C(=O)c1c(O)c3c(c(O)c1C2=O)C[C@@](O)(C(=O)CO)C[C@@H]3O[C@H]1C[C@H](N)[C@H](O)[C@H](C)O1 [DOXORUBICIN]	0.87	1.12	–	1.34	–	–	–	–	–
CC1CCCN(CC(=O)N2N=C(c3cc4ccccc4oc3=O)CC2c2ccccc2)C1 (centres undefined)	28.3	–	–	–	–	Not Active	Not Active	Not Active	–
CC1=NN(C(=O)CN2CCSCC2)C(c2ccccc2O)C1 (centres undefined)	29.2	20.6	31.5	45.3	–	–	–	–	–
CC(C)(C)NCC(=O)N1N=C(c2cc3ccccc3oc2=O)CC1c1ccccc1 (centres undefined)	16.4	36.2	15.4	31.4	–	–	–	–	–
CC1=NN(C(=O)CN2CCC(c3ccccc3)CC2)C(c2ccccc2O)C1 (centres undefined)	20.4	33.7	12.3	23.3	–	–	–	–	–
CC1=NN(C(=O)COc2ccc(Cl)cc2)C(c2cc(Br)ccc2O)C1 (centres undefined)	49	36.8	23.6	–	–	–	Not Active	–	–
CC1=NN(C(=O)c2ccccc2Cl)C(c2ccccc2O)C1 (centres undefined)	42.5	30.2	18.3	25.2	–	–	–	–	–
CC1=NN(C(=O)CCc2ccccc2)C(c2cc(Br)cc(Br)c2O)C1 (centres undefined)	11.3	27.2	17.1	9.17	–	–	–	–	–

Structure (SMILES)	IC50 [1, 4] [µM]	IC50 (Bcap37; [5]) [µM]	IC50 [2, 6] [µM]	IC50 (HepG2; [7]) [µM]	IC50 [3] [µM]	IC50 (Bcap37; bcap37)	IC50 (HepG2; hepg2)	IC50 ([2]; mgc-803)	IC50 ([1]; pc-3)
CC1CC(C)CN(CC(=O)N2N=C(c3cc4ccccc4oc3=O)CC2c2ccccc2)C1 (centres undefined)	–	–	–	–	–	Not Active	Not Active	Not Active	Not Active
CCN(CC)C1CCN(CC(=O)N2N=C(c3cc4ccccc4oc3=O)CC2c2ccccc2)CC1 (centres undefined)	26.1	15.5	32.4	19.3	–	–	–	–	–
CC1=NN(C(=O)c2ccc(C)cc2)C(c2cc(Br)cc(Br)c2O)C1 (centres undefined)	41.2	–	56.5	–	–	Not Active	Not Active	–	–
CN1CCN(CC(=O)N2N=C(c3cc4ccccc4oc3=O)CC2c2ccccc2)CC1 (centres undefined)	25.8	16.9	46.1	33.1	–	–	–	–	–
CC1CCCCN1CC(=O)N1N=C(c2cc3ccccc3oc2=O)CC1c1ccccc1 (centres undefined)	36.3	–	–	–	–	Not Active	Not Active	Not Active	–
O=C(CN1CCCC1)N1N=C(c2cc3ccccc3oc2=O)CC1c1ccccc1 (centres undefined)	50.2	–	–	44.3	–	Not Active	–	Not Active	–
CC1=NN(C(=O)/C=C/c2ccccc2)C(c2ccccc2O)C1 (centres undefined)	42	–	39.6	29	–	Not Active	–	–	–
CC1=NN(C(=O)CCc2ccccc2)C(c2cc(Br)ccc2O)C1 (centres undefined)	16.2	41.3	21.2	17.9	–	–	–	–	–
CC1=NN(C(=O)CN(CC(C)C)CC(C)C)C(c2ccccc2O)C1 (centres undefined)	32.2	40.5	30	49.2	–	–	–	–	–
CC1=NN(C(=O)CN(C(C)C)C(C)C)C(c2ccccc2O)C1 (centres undefined)	32.3	4.96	31.2	15.1	–	–	–	–	–
CC1=NN(C(=O)c2ccc(C)cc2)C(c2cc(Br)ccc2O)C1 (centres undefined)	41.2	32.6	21	23.2	–	–	–	–	–
CCN(CC)CC(=O)N1N=C(C)CC1c1ccccc1O (centres undefined)	25.9	45.7	39.8	51.6	–	–	–	–	–
CC1=NN(C(=O)COc2ccc(Cl)cc2)C(c2cc(Br)cc(Br)c2O)C1 (centres undefined)	40.2	46.3	50	–	–	–	Not Active	–	–
CC1=NN(C(=O)CN2CCC(Cl)CC2)C(c2ccccc2O)C1 (centres undefined)	34.8	28.6	30.3	42.1	–	–	–	–	–
CC1=NN(C(=O)CN2CC(C)CC(C)C2)C(c2ccccc2O)C1 (centres undefined)	36.4	20.9	30.7	51.9	–	–	–	–	–
O=C(CNC1CCCCC1)N1N=C(c2cc3ccccc3oc2=O)CC1c1ccccc1 (centres undefined)	48.5	38.3	26.4	34.4	–	–	–	–	–
CC1=NN(C(=O)c2ccc([N+](=O)[O-])cc2)C(c2ccccc2O)C1 (centres undefined)	36.6	45.2	50	30.1	–	–	–	–	–
CCC(=O)N1N=C(C)CC1c1cc(Br)ccc1O (centres undefined)	37.8	20.8	50.3	–	–	–	Not Active	–	–
Cc1ccc(C(=O)N2N=C(c3cc4ccccc4oc3=O)CC2c2ccccc2)cc1 (centres undefined)	13.2	26.1	31.3	52.3	–	–	–	–	–
CC1=NN(C(=O)CN2CCCC(C)C2)C(c2ccccc2O)C1 (centres undefined)	35.5	35.6	42.9	17.9	–	–	–	–	–
